Results from ChEMBL document CHEMBL4396881, “Improved Th17 Selectivity of α-Galactosylceramide via Noncovalent Interactions with Diether Moiety” (ACS Med Chem Lett, 2019).
The source made the active and inactive calls.

Assays:
Format in all cases: functional
[1] = species: Mus musculus; experiment: Stimulation of cytokine secretion in C57BL/6 mouse HMNCs assessed as increase in IFN gamma secretion at 25 nM measured after 72 hrs by ELISA
[2] = species: Mus musculus; experiment: Stimulation of cytokine secretion in C57BL/6 mouse HMNCs assessed as increase in IL-4 secretion at 25 nM measured after 72 hrs by ELISA
[3] = species: Mus musculus; experiment: Stimulation of cytokine secretion in C57BL/6 mouse HMNCs assessed as increase in IL-2 secretion at 25 nM measured after 24 hrs by ELISA
Summary of the method: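 Mouse hepatic mononuclear cells were exposed to the α-GalCer analogues. IL-2 secretion was read 24 h after treatment. Results were expressed as relative activity, mean ± SEM, from n = 3 biological replicates.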

[4] = species: Mus musculus; experiment: Stimulation of cytokine secretion in C57BL/6 mouse HMNCs assessed as increase in IL-17 secretion at 25 nM measured after 72 hrs by ELISA
[5] = species: Mus musculus; experiment: Stimulation of cytokine secretion in C57BL/6 mouse HMNCs assessed as increase in IL-17 secretion measured after 72 hrs by ELISA
[6] = species: Mus musculus; experiment: Stimulation of cytokine secretion in C57BL/6 mouse HMNCs assessed as increase in IL-17 secretion at 5 to 125 nM measured after 72 hrs by ELISA
[7] = species: Mus musculus; experiment: Antiinflammatory activity in C57BL/6 mouse HMNCs assessed as reduction in IL-17 secretion at 5 to 125 nM

Measured: Activity

CCCCCCCCCCCCCC[C@@H](O)[C@@H](O)[C@H](CO[C@H]1O[C@H](CO)[C@H](O)[C@H](O)[C@H]1O)NC(=O)CCCCCCCCCCCCCCOCCCCCCCOCC
active: [1] | [2] | [3] | [4]

CCCCCCCCCCCCCC[C@@H](O)[C@@H](O)[C@H](CO[C@H]1O[C@H](CO)[C@H](O)[C@H](O)[C@H]1O)NC(=O)CCCCCCCCCCCCCCCCOCCCCCOCC
active: [1] | [2] | [3] | [4]

CCCCCCCCCCCCCC[C@@H](O)[C@@H](O)[C@H](CO[C@H]1O[C@H](CO)[C@H](O)[C@H](O)[C@H]1O)NC(=O)CCCCCCCCCCCOCCCCCCCCCCOCC
active: [1] | [2] | [5] Dose-dependent effect | [3] | [4]

CCCCCCCCCCCCCC[C@@H](O)[C@@H](O)[C@H](CO[C@H]1O[C@H](CO)[C@H](O)[C@H](O)[C@H]1O)NC(=O)CCCCCCCCCCCCCCOCCCCCCOCCC
active: [1] | [2] | [3] | [4]

CCCCCCCCCCCCCC[C@@H](O)[C@@H](O)[C@H](CO[C@H]1O[C@H](CO)[C@H](O)[C@H](O)[C@H]1O)NC(=O)CCCCCCCCCCCCCCCCOCCCCOCCC
not listed: [5]
active: all other assays above

CCCCCCCCCCCCCC[C@@H](O)[C@@H](O)[C@H](CO[C@H]1O[C@H](CO)[C@H](O)[C@H](O)[C@H]1O)NC(=O)CCCCCCCCCCCCOCCCCCCCCCOCC
active: [1] | [2] | [5] Dose-dependent effect | [3] | [4]

CCCCCCCCCCCCCC[C@@H](O)[C@@H](O)[C@H](CO[C@H]1O[C@H](CO)[C@H](O)[C@H](O)[C@H]1O)NC(=O)CCCCCCCCCCCCOCCCCCCCCOCCC
active: [1] | [2] | [3] | [4]

CCCCCCCCCCCCCC[C@@H](O)[C@@H](O)[C@H](CO[C@H]1O[C@H](CO)[C@H](O)[C@H](O)[C@H]1O)NC(=O)CCCCCCCCCCCOCCCCCCCCCOCCC
active: [1] | [2] | [3] | [4]

CCCCCCCCCCCCCCCCCCCCCCCCCC(=O)N[C@@H](CO[C@H]1O[C@H](CO)[C@H](O)[C@H](O)[C@H]1O)[C@H](O)[C@H](O)CCCCCCCCCCCCCC
active: [1] | [2]
